The results in this text go back to ChEMBL document CHEMBL1121519, “Basic antiinflammatory compounds. N,N',N''-Trisubstituted guanidines” (J Med Chem, 1980).

For orientation: Inhibition means the change of the read-out against control, counted positive when it falls. The term LD50 denotes the dose expected to kill half of the subjects tested. The inhibition is the relative decrease from the control value, in per cent.

The species named for data set [1] is Rattus norvegicus. As to the kind of experiment: Tested for inhibition in the rat paw injected with carrageenan. On the set-up: concentration or dose not given beside the values. It is filed as functional.
The subject of data set [2] is Rattus norvegicus. As to the kind of experiment: Total score is the sum of scores obtained in the adjuvant arthritis, acute toxicity, carrageenan edema, and prostaglandin synthetase assay. In kind it is functional. A general note: Carrageenan injected into the paw causes an acute inflammation.
The subject of data set [3] is Rattus norvegicus. As to the kind of experiment: Percent inhibition of carrageenan paw edema in rat, administered orally at a dose of one tenth of oral lethal dose in mice. It is filed as functional. Summed up: (§1)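 1 h later, 0.1 mL of 1% carrageenan was injected into the right hind-paw plantar tissue. Paw swelling was measured by mercury-displacement plethysmometry 3 h after carrageenan, compared with controls.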

Data set [4] in a line: Lethal dose in mice determined by Litchfield and Wilcoxon methods after peroral administration. It is filed as toxicity, organism-based. To be noted: mouse, in vivo, po. Summed up:
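Median lethal dose found after oral dosing of mice, four mice per dose level, and calculated by the Litchfield–Wilcoxon method.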

The species entered for data set [5] is Rattus norvegicus. Description: Tested for inhibition in the rat paw not injected with […]. On the set-up: concentration or dose not given beside the values. In kind it is functional. A digest of the protocol:
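Adjuvant-induced arthritis, female Lewis rats, six per group: M. butyricum in mineral oil (3 mg/mL, 0.1 mL) injected into right hind paw plantar tissue. Daily oral dosing from adjuvant day to day 28, 10 or 5 (mg/kg)/day according to mouse oral LD50 (≥1000 or <1000 mg/kg). Injected and noninjected paw swelling read by mercury-displacement plethysmometry on day 28.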

For data set [6], the target named is Cyclooxygenase (Bos taurus) (UniProt O62664+O62698). Description: Inhibition of prostaglandin synthetase in bovine seminal vesicle microsomes using Beckman liquid scintillation counter at 10 e-5 M. To be noted: Microsome.
Data set [7] in a line: Toxic score (3) was measured as lethal dose in orally administered mice. It is filed as toxicity, organism-based. To be noted: mouse, in vivo, po. Summed up:
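Score derived from mouse oral LD50 (Litchfield–Wilcoxon, four mice per dose), in mg/kg: >1000 = 3; 500-1000 = 2; <500 = 1.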

Data set [8] relates to Rattus norvegicus. As to the kind of experiment: Tested for percent enhancement of carrageenan paw edema in rat, administered orally at a dose of one tenth of oral lethal dose in mice. It is filed as functional. Summed up: as §1

Turning to `CC(C)(C)/N=C(\Nc1nccs1)Nc1ccnc2cc(Cl)ccc12`, the figures for the Inhibition in the data set filed under Rattus norvegicus [1], in the data set on Rattus norvegicus [3] and in the data set filed under Rattus norvegicus [5] were 26%, 61% and 8%, respectively. In addition, the Total score in the data set on Rattus norvegicus [2] stood at 7. For the same compound, the LD50 in data set [4] and in data set [7] was greater than 1000 mg/kg each time. Besides, the inhibition in data set [6] worked out at 5.5%.

Consider `Cc1cc(N/C(=N/C(C)(C)C)Nn2cnnc2)c2ccccc2n1`, for which, in data set [4], the LD50 was greater than 1000 mg/kg. For the same compound, the Enhancement in the data set with Rattus norvegicus [8] was 9%.

In the case of `CCOC(=O)c1cnc(/N=C(\Nc2cc(C)nc3ccccc23)NC2CCCCC2)s1`, the LD50 in data set [4] is greater than 1000 mg/kg. Moreover, in data set [6], the inhibition was 15.6%. Moreover, in the data set on Rattus norvegicus [8], the Enhancement stood at 16%.

`CCOC(=O)c1csc(/N=C(\Nc2cc(C)nc3ccccc23)NC(C)(C)C)n1` gave an LD50 in data set [4] greater than 1000 mg/kg. For the same compound, the inhibition in data set [6] amounted to 71.8%. Moreover, in the data set on Rattus norvegicus [8], the Enhancement is 36%.

`Cc1cc(N/C(=N/C2CCCC(C)C2C)Nc2nccs2)c2ccccc2n1.Cl` (configuration not stated) displayed an Inhibition in the data set on Rattus norvegicus [3] of 47%. The median lethal dose (LD50) in data set [4] was greater than 1000 mg/kg. In addition, the inhibition in data set [6] was 7%.

On to `CC/N=C(/Nc1nccs1)Nc1cc(C)nc2ccccc12`, for which the Inhibition with Rattus norvegicus [3] was determined as 56%. This compound also gave a median lethal dose (LD50) in data set [4] of 100 mg/kg. Further, the inhibition in data set [6] stood at 8%.

On to `CCc1cc(N/C(=N/C2CCCCC2)Nc2nccs2)c2ccccc2n1`, for which, in the data set with Rattus norvegicus [3], the Inhibition is recorded as 24%. The LD50 in data set [4] is greater than 1000 mg/kg. Further, in data set [6], the inhibition is 67%.

As for `Cc1cc(N/C(=N/C2(C)CCCC2)Nc2nccs2)c2ccccc2n1`, in the data set on Rattus norvegicus [2], the Total score is 7. In addition, in the data set with Rattus norvegicus [3], the Inhibition turned out to be 46%. This compound had an LD50 in data set [4] of 600 mg/kg. In data set [6], the inhibition worked out at 100%.

In turn, `CCOC(=O)c1cnc(/N=C(\Nc2cc(C)nc3ccccc23)NC(C)(C)C)s1` yielded an Inhibition in the data set with Rattus norvegicus [3] of 16%. In data set [4], the LD50 was greater than 1000 mg/kg. In addition, the inhibition in data set [6] was 15.8%.

In the data set with Rattus norvegicus [3], `Cc1cc(N/C(=N/C2CCC(C)CC2)Nc2nccs2)c2ccccc2n1` (configuration not stated) showed an Inhibition of 39%. For the same compound, the LD50 in data set [4] is greater than 1000 mg/kg. In addition, the inhibition in data set [6] worked out at 12.6%.

`CC(C)(C)/N=C(/Nc1nccs1)Nc1nccc2ccccc12` showed an Inhibition in the data set on Rattus norvegicus [3] of 18%. This compound registered an LD50 in data set [4] greater than 1000 mg/kg. In data set [6], the inhibition was 3.4%.

On to `Cc1cc(N/C(=N/C2CCCCC2)Nc2ccccc2)c2ccccc2n1`, for which the Inhibition with Rattus norvegicus [3] came out at 38%. Further, the LD50 in data set [4] stood at 300 mg/kg. For the same compound, in data set [6], the inhibition came to 10%.

Take `Cc1ccc2cccc(N/C(=N\C(C)(C)C)Nc3nccs3)c2n1`: the Inhibition in the data set with Rattus norvegicus [3] was 4%. The LD50 in data set [4] is greater than 1000 mg/kg. Further, the inhibition in data set [6] turned out to be 7%.

On to `CC(C)(C)/N=C(\Nc1ccccc1)Nc1nccs1`, for which the Inhibition in the data set with Rattus norvegicus [3] worked out at 24%. In data set [4], this compound had a 50% lethal dose (LD50) greater than 1000 mg/kg. The inhibition in data set [6] was 6.4%.

For `CC(C)(C)/N=C(\N)Nc1nccs1.O=C(O)/C=C\C(=O)O`, in the data set on Rattus norvegicus [3], the Inhibition was 54%. The LD50 in data set [4] stood at 600 mg/kg. The inhibition in data set [6] was 29%.

The compound `Cc1cc(N/C(=N/CC(C)C)Nc2nccs2)c2ccccc2n1` showed an Inhibition with Rattus norvegicus [3] of 57%. In data set [4], this compound showed an LD50 of 1000 mg/kg. For the same compound, in data set [6], the inhibition was found to be 18%.

`Cc1cc(N/C(=N/C23C[C@H]4C[C@@H](C2)C[C@@H](C3)C4)Nc2nccs2)c2ccccc2n1` gave an Inhibition with Rattus norvegicus [3] of 17%. Further, the LD50 in data set [4] was greater than 1000 mg/kg. For the same compound, the inhibition in data set [6] amounted to 32%.

In turn, `Cc1cc(N/C(=N/C(C)(C)C)Nc2ccccn2)c2ccccc2n1` registered an Inhibition in the data set on Rattus norvegicus [3] of 36%. Moreover, the LD50 in data set [4] was greater than 1000 mg/kg. Besides, the inhibition in data set [6] was 30.1%.

The compound `Cc1nc2ccccc2c(N/C(=N/C2CCCCC2)Nc2nccs2)c1Cl` gave an Inhibition in the data set on Rattus norvegicus [3] of 19%. Besides, in data set [4], the LD50 was greater than 1000 mg/kg. For the same compound, the inhibition in data set [6] was 8.1%.

In the data set on Rattus norvegicus [3], `Cc1cc(N/C(=N/C2CCCCC2)Nc2nncs2)c2ccccc2n1` returned an Inhibition of 40%. Also, the 50% lethal dose (LD50) in data set [4] worked out at 250 mg/kg. For the same compound, the inhibition in data set [6] was determined as 15.1%.

In the case of `Cc1ccc2nc(C)cc(N/C(=N/C(C)(C)C)Nc3nccs3)c2c1`, in the data set on Rattus norvegicus [3], the Inhibition was determined as 42%. In addition, the LD50 in data set [4] was greater than 1000 mg/kg. Besides, in data set [6], the inhibition was -7.5%.
